# Experimental data published in ChEMBL document CHEMBL1255417, “Correlation between in vitro activity of posaconazole and in vivo efficacy against Rhizopus oryzae infection in mice” (Antimicrob Agents Chemother, 2010).
# The source made the active and inactive calls. The rule behind the calls is not given here.
# Legend:
# Rhizopus arrhizus [1] = assay: Antifungal activity against drug-susceptible Rhizopus oryzae UTHSC 05-2447 by broth microdilution method; format: functional
# How it was run: (§1)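 CLSI broth microdilution for filamentous fungi (M38-A2); MIC recorded in µg/ml against clinical isolates; breakpoints applied at 24 h.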
# Rhizopus arrhizus [2] = assay: Antifungal activity against drug-susceptible Rhizopus oryzae UTHSC 06-1080 at 5 ug by disk diffusion assay; format: functional; settings: read-out: DIZ
# How it was run: (§2)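 Neo-Sensitabs tablet diffusion on Mueller-Hinton agar, run per the mould guidelines. Tablets are 9 mm in diameter and carry 5 ug posaconazole. The read-out is the inhibition zone diameter in mm.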
# Rhizopus arrhizus [3] = assay: Antifungal activity against drug-susceptible Rhizopus oryzae UTHSC 04-2159 at 5 ug by disk diffusion assay; format: functional; settings: read-out: DIZ
# How it was run: (§3)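 Neo-Sensitabs tablet diffusion on Mueller-Hinton agar, following guidelines for molds; 9 mm tablets containing 5 µg posaconazole; inhibition zone diameter measured in mm; zone breakpoints applied at 24 h.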
# Rhizopus arrhizus [4] = assay: Antifungal activity against drug-susceptible Rhizopus oryzae UTHSC 03-3110 by broth microdilution method; format: functional; how it was run: as §1
# Rhizopus arrhizus [5] = assay: Antifungal activity against drug-susceptible Rhizopus oryzae UTHSC 02-2882 infected in OF1 mouse assessed as increase in mouse survival at 20-30 mg/kg, po bid treated 24 hrs after fungal infection; format: functional, organism-based
# How it was run: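 Survival model in male OF1 mice, 30 g. Mice were immunosuppressed 1 day before infection with cyclophosphamide 200 mg/kg i.p. plus 5-fluorouracil 150 mg/kg i.v., then infected i.v. via lateral tail vein with 2 × 10^4 CFU in 0.2 ml saline. Oral gavage at 10, 20 or 30 mg/kg BID began 24 h post-challenge for 7 days. Ceftazidime 5 mg/day s.c. was given days 1–7. Groups of 10 were checked daily for 20 days; untreated controls.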
# Rhizopus arrhizus [6] = assay: Antifungal activity against drug-susceptible Rhizopus oryzae UTHSC 04-278 by broth microdilution method; format: functional; how it was run: as §1
# Rhizopus arrhizus [7] = assay: Antifungal activity against drug-susceptible Rhizopus oryzae UTHSC 04-1220 after 24 to 48 hrs; format: functional
# How it was run: (§4)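 Minimum fungicidal concentration: 20 µl from each microdilution well showing complete inhibition (optically clear) plated on potato dextrose agar, incubated 35°C for 24 to 48 h; MFC taken as lowest drug concentration giving no growth.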
# Rhizopus arrhizus [8] = assay: Antifungal activity against drug-susceptible Rhizopus oryzae UTHSC 05-3132 by broth microdilution method; format: functional
# How it was run: (§5)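 Posaconazole MIC in ug/ml, determined by broth microdilution following the CLSI guidelines for moulds (M38-A2).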
# Rhizopus arrhizus [9] = assay: Antifungal activity against drug-susceptible Rhizopus oryzae UTHSC 06-4133 by broth microdilution method; format: functional; how it was run: as §5
# Rhizopus arrhizus [10] = assay: Antifungal activity against drug-susceptible Rhizopus oryzae UTHSC 02-2882 by broth microdilution method; format: functional
# How it was run: (§6)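 Broth microdilution MIC in µg/ml, run per the CLSI (formerly NCCLS) guideline for filamentous fungi, M38-A2.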
# Rhizopus arrhizus [11] = assay: Antifungal activity against drug-intermediate Rhizopus oryzae UTHSC 05-3032 by broth microdilution method; format: functional; how it was run: as §6
# Rhizopus arrhizus [12] = assay: Antifungal activity against drug-susceptible Rhizopus oryzae UTHSC 05-2975 by broth microdilution method; format: functional; how it was run: as §5
# Rhizopus arrhizus [13] = assay: Antifungal activity against drug-susceptible Rhizopus oryzae UTHSC 06-89 infected in OF1 mouse assessed as reduction in brain fungal load at 10-30 mg/kg, po bid; format: functional, organism-based
# Rhizopus arrhizus [14] = assay: Antifungal activity against drug-susceptible Rhizopus oryzae UTHSC 03-547 after 24 to 48 hrs; format: functional; how it was run: as §4
# Rhizopus arrhizus [15] = assay: Antifungal activity against drug-susceptible Rhizopus oryzae UTHSC 03-1826 after 24 to 48 hrs; format: functional
# Rhizopus arrhizus [16] = assay: Antifungal activity against drug-susceptible Rhizopus oryzae UTHSC 06-329 by broth microdilution method; format: functional; how it was run: as §5
# Rhizopus arrhizus [17] = assay: Antifungal activity against drug-susceptible Rhizopus oryzae UTHSC 03-2970 by broth microdilution method; format: functional; how it was run: as §6
# Rhizopus arrhizus [18] = assay: Antifungal activity against drug-susceptible Rhizopus oryzae UTHSC 06-4035 after 24 to 48 hrs; format: functional
# How it was run: (§7)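 Minimum fungicidal concentration taken from the broth microdilution plates. From each well with complete inhibition (optically clear), 20 ul is plated on potato dextrose agar. Plates are incubated at 35°C for 24 to 48 h. The MFC is the lowest drug concentration giving no growth.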
# Rhizopus arrhizus [19] = assay: Antifungal activity against drug-susceptible Rhizopus oryzae UTHSC 04-443 at 5 ug by disk diffusion assay; format: functional; settings: read-out: DIZ; how it was run: as §3
# Rhizopus arrhizus [20] = assay: Antifungal activity against drug-susceptible Rhizopus oryzae UTHSC 02-2882 infected in OF1 mouse assessed as reduction in brain fungal load at 10-30 mg/kg, po bid treated 24 hrs after fungal infection; format: functional, organism-based
# How it was run: (§8)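 Tissue burden in immunosuppressed male OF1 mice, using cyclophosphamide 200 mg/kg i.p. plus 5-fluorouracil 150 mg/kg i.v. on day −1. Mice received 2 × 10^4 CFU i.v. by tail vein, then oral gavage at 10, 20 or 30 mg/kg BID from 24 h post-challenge, with ceftazidime cover; untreated controls. Groups of 10 were killed on day 4. Kidneys and brains were homogenized in 2 ml saline, serially diluted 10-fold, plated on PDA and counted after 24 h at 35°C.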
# Rhizopus arrhizus [21] = assay: Antifungal activity against drug-susceptible Rhizopus oryzae UTHSC 06-2457 after 24 to 48 hrs; format: functional; how it was run: as §7
# Rhizopus arrhizus [22] = assay: Antifungal activity against drug-susceptible Rhizopus oryzae UTHSC 05-2975 at 5 ug by disk diffusion assay; format: functional; settings: read-out: DIZ; how it was run: as §2
# Rhizopus arrhizus [23] = assay: Antifungal activity against drug-susceptible Rhizopus oryzae UTHSC 04-1220 at 5 ug by disk diffusion assay; format: functional; settings: read-out: DIZ; how it was run: as §3
# Rhizopus arrhizus [24] = assay: Antifungal activity against drug-susceptible Rhizopus oryzae UTHSC 06-89 at 5 ug by disk diffusion assay; format: functional; settings: read-out: DIZ
# Rhizopus arrhizus [25] = assay: Antifungal activity against drug-susceptible Rhizopus oryzae UTHSC 04-443 after 24 to 48 hrs; format: functional; how it was run: as §4
# Rhizopus arrhizus [26] = assay: Antifungal activity against drug-susceptible Rhizopus oryzae UTHSC 06-89 after 24 to 48 hrs; format: functional
# Rhizopus arrhizus [27] = assay: Antifungal activity against drug-susceptible Rhizopus oryzae UTHSC 03-1826 by broth microdilution method; format: functional; how it was run: as §6
# Rhizopus arrhizus [28] = assay: Antifungal activity against drug-susceptible Rhizopus oryzae UTHSC 04-2159 by broth microdilution method; format: functional; how it was run: as §1
# Rhizopus arrhizus [29] = assay: Antifungal activity against drug-susceptible Rhizopus oryzae UTHSC 05-3111 after 24 to 48 hrs; format: functional; how it was run: as §7
# Rhizopus arrhizus [30] = assay: Antifungal activity against drug-susceptible Rhizopus oryzae UTHSC 06-1351 after 24 to 48 hrs; format: functional; how it was run: as §7
# Rhizopus arrhizus [31] = assay: Antifungal activity against drug-intermediate Rhizopus oryzae UTHSC 05-3032 infected in OF1 mouse assessed as reduction in kidney fungal load at 10-30 mg/kg, po bid treated 24 hrs after fungal infection; format: functional, organism-based; how it was run: as §8
# Rhizopus arrhizus [32] = assay: Antifungal activity against drug-susceptible Rhizopus oryzae UTHSC 03-3110 after 24 to 48 hrs; format: functional; how it was run: as §4
# Rhizopus arrhizus [33] = assay: Antifungal activity against drug-susceptible Rhizopus oryzae UTHSC 05-197 after 24 to 48 hrs; format: functional; how it was run: as §4
# Rhizopus arrhizus [34] = assay: Antifungal activity against drug-susceptible Rhizopus oryzae UTHSC 06-3827 at 5 ug by disk diffusion assay; format: functional; settings: read-out: DIZ; how it was run: as §2
# Rhizopus arrhizus [35] = assay: Antifungal activity against drug-susceptible Rhizopus oryzae UTHSC 03-228 by broth microdilution method; format: functional; how it was run: as §6
# Rhizopus arrhizus [36] = assay: Antifungal activity against drug-susceptible Rhizopus oryzae UTHSC 06-2374 at 5 ug by disk diffusion assay; format: functional; settings: read-out: DIZ; how it was run: as §2
# Rhizopus arrhizus [37] = assay: Antifungal activity against drug-susceptible Rhizopus oryzae infected in OF1 mouse assessed as mouse survival at 30 mg/kg, po bid treated 24 hrs after fungal infection; format: functional
smiles,measurement,setting,value
CC[C@@H]([C@H](C)O)n1ncn(-c2ccc(N3CCN(c4ccc(OC[C@@H]5CO[C@@](Cn6cncn6)(c6ccc(F)cc6F)C5)cc4)CC3)cc2)c1=O [POSACONAZOLE],MIC,Rhizopus arrhizus [1],1 µg/mL
same,zone of inhibition at 5 µg/disc,Rhizopus arrhizus [2],18 mm
same,zone of inhibition at 5 µg/disc,Rhizopus arrhizus [3],20 mm
same,MIC,Rhizopus arrhizus [4],1 µg/mL
same,Activity,Rhizopus arrhizus [5],Active
same,MIC,Rhizopus arrhizus [6],1 µg/mL
same,MFC,Rhizopus arrhizus [7],1 µg/mL
same,MIC,Rhizopus arrhizus [8],0.5 µg/mL
same,MIC,Rhizopus arrhizus [9],0.5 µg/mL
same,MIC,Rhizopus arrhizus [10],0.25 µg/mL
same,MIC,Rhizopus arrhizus [11],2 µg/mL
same,MIC,Rhizopus arrhizus [12],1 µg/mL
same,Activity,Rhizopus arrhizus [13],Active
same,MFC,Rhizopus arrhizus [14],0.5 µg/mL
same,MFC,Rhizopus arrhizus [15],0.5 µg/mL
same,MIC,Rhizopus arrhizus [16],0.5 µg/mL
same,MIC,Rhizopus arrhizus [17],1 µg/mL
same,MFC,Rhizopus arrhizus [18],0.5 µg/mL
same,zone of inhibition at 5 µg/disc,Rhizopus arrhizus [19],22 mm
same,Activity,Rhizopus arrhizus [20],Active
same,MFC,Rhizopus arrhizus [21],> 16 µg/mL
same,zone of inhibition at 5 µg/disc,Rhizopus arrhizus [22],20 mm
same,zone of inhibition at 5 µg/disc,Rhizopus arrhizus [23],20 mm
same,zone of inhibition at 5 µg/disc,Rhizopus arrhizus [24],23 mm
same,MFC,Rhizopus arrhizus [25],1 µg/mL
same,MFC,Rhizopus arrhizus [26],1 µg/mL
same,MIC,Rhizopus arrhizus [27],0.5 µg/mL
same,MIC,Rhizopus arrhizus [28],0.5 µg/mL
same,MFC,Rhizopus arrhizus [29],2 µg/mL
same,MFC,Rhizopus arrhizus [30],0.5 µg/mL
same,Activity,Rhizopus arrhizus [31],inactive
same,MFC,Rhizopus arrhizus [32],1 µg/mL
same,MFC,Rhizopus arrhizus [33],0.5 µg/mL
same,zone of inhibition at 5 µg/disc,Rhizopus arrhizus [34],18 mm
same,MIC,Rhizopus arrhizus [35],0.25 µg/mL
same,zone of inhibition at 5 µg/disc,Rhizopus arrhizus [36],23 mm
same,Activity,Rhizopus arrhizus [37],30%
